Values after ≈ are worked out from the molar mass of the structure shown. Active and inactive are the calls of the source. No cut-off for these calls is given here.
Legend:
Acinetobacter baumannii = assay: Antibacterial activity against multidrug-resistant Acinetobacter baumannii clinical isolates assessed as inhibition of bacterial growth at 20 uM by broth microdilution method; type: functional, organism-based
In short: (§1)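 Broth microdilution in triplicate against a small bacterial panel, with compounds tested at 20 μM for growth inhibition.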

[1] = Chemical stability in 0.1 M NH4HCO3 solution at pH 9.1 assessed as reduction in parent compound at 1 to 10 uM measured after 24 hrs by HPLC-EM/MS analysis; type: physicochemical; conditions: dose 1-10 µM, read-out: Drug degradation
In short: (§2)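 Compounds at 1–10 μM incubated 24 h at 37 °C in three media: pH 1.2 (0.1 M HCl), pH 7.4 (PBS) and pH 9.1 (0.1 M NH4HCO3). Remaining parent compound quantified afterward.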

[2] = Chemical stability in PBS at pH 7.4 assessed as parent compound remaining at 1 to 10 uM measured after 24 hrs by HPLC-EM/MS analysis; type: physicochemical; conditions: dose 1-10 µM, read-out: Stability; in short: as §2
[3] = biological target: T1, Enoyl-[acyl-carrier-protein] reductase [NADH] (Mycobacterium tuberculosis, UniProt P9WGR1); assay: Competitive inhibition of Mycobacterium tuberculosis InhA using varying concentrations of DD-CoA as substrate assessed as inhibition constant for enzyme-inhibitor binary complex in presence of NADH by Lineweaver-Burk plot analysis
T1 sequence (P9WGR1 whole entry): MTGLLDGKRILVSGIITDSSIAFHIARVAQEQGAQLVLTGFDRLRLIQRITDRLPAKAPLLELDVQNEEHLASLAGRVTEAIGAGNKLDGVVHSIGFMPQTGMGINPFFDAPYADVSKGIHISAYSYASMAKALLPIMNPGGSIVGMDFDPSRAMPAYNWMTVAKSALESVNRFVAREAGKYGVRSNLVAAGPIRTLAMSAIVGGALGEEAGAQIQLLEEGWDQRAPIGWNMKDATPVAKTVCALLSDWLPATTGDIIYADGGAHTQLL
In short: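 Steady-state kinetics with recombinant MtInhA in 100 mM Pipes pH 7.0 at 25 °C. NADH fixed at 60 μM, DD-CoA varied 15–135 μM, inhibitor at fixed-varied levels of 0.2–4 μM. Kis is fitted to the competitive inhibition equation.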

[4] = Chemical stability in 0.1 M HCl solution at pH 1.2 assessed as parent compound remaining at 1 to 10 uM measured after 24 hrs by HPLC-EM/MS analysis; type: physicochemical; conditions: dose 1-10 µM, read-out: Stability; in short: as §2
[5] = biological target: T2, Enoyl-[acyl-carrier-protein] reductase [NADH] (Mycobacterium tuberculosis) (UniProt P9WGR1); assay: Binding affinity to Mycobacterium tuberculosis InhA assessed as change in entropy at 250 uM in presence of NADH by fluorescence spectroscopy
T2 sequence (whole entry): T1 sequence (P9WGR1 whole entry)

[6] = system: Mycobacterium tuberculosis; assay: Antibacterial activity against Mycobacterium tuberculosis H37Rv ATCC 27294 infected in mouse RAW264.7 cells assessed as reduction in colony forming units at 5 uM measured after 5 days (reference value: 4.19 +/- 0.41); type: functional; conditions: time 5 day
[7] = system: Mycobacterium tuberculosis; assay: Antibacterial activity against pan-sensitive Mycobacterium tuberculosis H37Rv ATCC 27294 measured after 7 days by resazurin dye based assay; type: functional; conditions: H37Rv ATCC 27294, 168 h, time 7 day
In short: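 Resazurin reduction microplate assay (REMA) in Middlebrook 7H9 broth with 10% ADC and 5% DMSO. Compounds come from 2 mg/mL DMSO stocks and are 2-fold serially diluted, top concentration 0.08–40 μg/mL depending on solubility. MIC is the lowest concentration preventing the blue-to-pink colour change. Three independent experiments; the reported value is the modal or the highest value.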

[8] = Selectivity index, ratio of CC50 for African green monkey Vero cells by neutral red uptake assay to MIC for pan-sensitive Mycobacterium tuberculosis H37Rv ATCC 27294; type: toxicity, cell-based; conditions: read-out: Selectivity Index
[9] = biological target: T2, Enoyl-[acyl-carrier-protein] reductase [NADH] (Mycobacterium tuberculosis); assay: Binding affinity to Mycobacterium tuberculosis InhA assessed as gibbs free energy change at 250 uM in presence of NADH by fluorescence spectroscopy
In short: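 Titration of pre-formed MtInhA:NADH complex (2 mL of 3 μM enzyme with 20 μM NADH), adding microliter aliquots of 250 μM ligand stock with dilution kept ≤1%. Intrinsic fluorescence read at 295 nm excitation, 310–500 nm emission. Temperatures 15, 20, 25 and 30 °C. KD is fitted to a hyperbolic isotherm. ΔH°, ΔS° and ΔG° come from van't Hoff analysis of KD across temperatures.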

[10] = Metabolic stability in rat liver microsomes assessed as intrinsic clearance at 2 uM measured upto 30 mins by HPLC/MS/MS analysis; type: ADME, Microsome; conditions: read-out: CLH
In short: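 Compounds at 2 μM incubated at 37 °C with 1 mg/mL rat liver microsomes containing NADPH. Parent compound consumption followed over time.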

[11] = Solubility of compound in 0.1 M HCl solution at pH 1.2 at 1 mg incubated for 4 hrs under shaking conditions by liquid chromotography; type: physicochemical
In short: (§3)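 1 mg of compound was added to 1 mL of PBS pH 7.4 or 0.1 M HCl, in triplicate. Suspensions were vortexed 1 min, shaken 4 h at 25 °C, then centrifuged 13000 rpm for 15 min at 25 °C. Supernatant was quantified by reverse-phase UHPLC (UV 260–280 nm) against a single-point calibration of compound in DMSO.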

[12] = Selectivity index, ratio of CC50 for African green monkey Vero cells by MTT assay to MIC for pan-sensitive Mycobacterium tuberculosis H37Rv ATCC 27294; type: toxicity, cell-based; conditions: read-out: Selectivity Index
[13] = biological target: T1, Enoyl-[acyl-carrier-protein] reductase [NADH]; assay: Noncompetitive inhibition of Mycobacterium tuberculosis InhA using DD-CoA as substrate assessed as inhibition constant for enzyme-substrate-inhibitor ternary complex in presence of varying concentrations of NADH by double reciprocal plot analysis
Staphylococcus aureus = assay: Antibacterial activity against Staphylococcus aureus ATCC 25923 assessed as inhibition of bacterial growth at 20 uM by broth microdilution method; type: functional, organism-based; in short: as §1
[14] = Cytotoxicity against human HepG2 cells assessed as reduction in cell viability incubated for 72 hrs by MTT assay; type: toxicity, cell-based
In short: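 Cells grown in DMEM with 10% FBS. HepG2 seeded at 4 × 10³ and Vero at 2 × 10³ cells/well, 24 h before dosing. Compounds at 1, 5 and 20 μM in 1% DMSO for 72 h at 37 °C, 5% CO2. MTT readout: 5 mg/mL reagent for 4 h, absorbance at 595 nm. Neutral red readout: 25 μg/mL dye for 3 h, then acid-ethanol desorb. Viability is expressed relative to 1% DMSO controls.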

[15] = biological target: T2, Enoyl-[acyl-carrier-protein] reductase [NADH] (Mycobacterium tuberculosis); assay: Time dependent inhibition of Mycobacterium tuberculosis InhA
[16] = Chemical stability in 0.1 M NH4HCO3 solution at pH 9.1 assessed as parent compound remaining at 1 to 10 uM measured after 24 hrs by HPLC-EM/MS analysis; type: physicochemical; conditions: dose 1-10 µM, read-out: Stability; in short: as §2
[17] = Selectivity index, ratio of CC50 for human HepG2 cells by neutral red uptake assay to MIC for pan-sensitive Mycobacterium tuberculosis H37Rv ATCC 27294; type: toxicity; conditions: read-out: Selectivity Index
[18] = biological target: T2, Enoyl-[acyl-carrier-protein] reductase [NADH] (Mycobacterium tuberculosis); assay: Binding affinity to Mycobacterium tuberculosis InhA assessed as change in enthalpy at 250 uM in presence of NADH by fluorescence spectroscopy
[19] = Solubility of compound in PBS at pH 7.4 at 1 mg incubated for 4 hrs under shaking conditions by liquid chromotography; type: physicochemical; in short: as §3

With `Cc1cc(Nc2ccc(N3CCCCC3)cc2)c2cc(Cl)ccc2n1` the Activity (Acinetobacter baumannii) was “inactive”, the degraded at 24 h, up to 10 µM [1] was > 75% and the remaining at 24 h, up to 10 µM [2] was 100%. It also gave a Ki [3] of 1330 nM, a remaining at 24 h, up to 10 µM [4] of 98.6% and a deltaS [5] of -49.8 cal/mol/K. The Activity [6] was 2.39 log10CFU, the MIC [7] was 0.9 µM (≈ 0.317 µg/mL) and the selectivity ratio [8] was 13. For the same compound, the deltaG [9] was -8.3 kcal/mol, the CLint scaled at 2 µM [10] was 60.5 mL/min/kg and the solubility thermodynamic at 4 h [11] was > 2800 µM. For the same compound, the selectivity ratio [12] was 21.3, the Ki [13] was 460 nM and the Activity (Staphylococcus aureus) was “inactive”. For the same compound, the CC50 at 72 h [14] was > 20000 nM, the TDI [15] was “inactive” and the remaining at 24 h, up to 10 µM [16] was 24.7%. For the same compound, the selectivity ratio [17] was 18.2, the deltaH [18] was -23.2 kcal/mol and the solubility thermodynamic at 4 h [19] was 18.6 µM (≈ 6.54 µg/mL).
With `Cc1cc(Nc2ccc(N3CCCCC3)cc2)c2cc(Br)ccc2n1` the Activity (Acinetobacter baumannii) was “inactive”, the degraded at 24 h, up to 10 µM [1] was ~50% and the remaining at 24 h, up to 10 µM [2] was 100%. It also gave a Ki [3] of 140 nM, a remaining at 24 h, up to 10 µM [4] of 94.6% and a deltaS [5] of -33.4 cal/mol/K. The Activity [6] was 2.74 log10CFU, the MIC [7] was 0.4 µM (≈ 0.159 µg/mL) and the selectivity ratio [8] was 30.5. For the same compound, the deltaG [9] was -8.3 kcal/mol, the CLint scaled at 2 µM [10] was 36.2 mL/min/kg and the solubility thermodynamic at 4 h [11] was > 2500 µM. For the same compound, the selectivity ratio [12] was > 50, the Ki [13] was 150 nM and the Activity (Staphylococcus aureus) was “inactive”. For the same compound, the CC50 at 72 h [14] was > 20000 nM, the TDI [15] was “inactive” and the remaining at 24 h, up to 10 µM [16] was 47%. The selectivity ratio [17] was 45.7, the deltaH [18] was -18.3 kcal/mol and the solubility thermodynamic at 4 h [19] was 3.9 µM (≈ 1.55 µg/mL).
